Laboratory results from ChEMBL document CHEMBL1240422, “Design, synthesis and biological evaluation of 3,5-diaryl-isoxazoline/isoxazole-pyrrolobenzodiazepine conjugates as potential anticancer agents” (2010).
The source made the active and inactive calls. The calls are words filed in the database; no cut-off is given here.

Columns and labels:
A-375 [1] = test: Cell cycle arrest in human A375 cells assessed as accumulation at G0/G1 phase at 4 uM after 24 hrs using propidium iodide staining by FACS; format: functional
In short: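 Treated A375 cells (24 h) were harvested with trypsin-EDTA and fixed in ice-cold 70% ethanol (4 °C, 30 min). After a PBS wash, they were incubated with 1 mg/mL RNase A (37 °C, 30 min) and stained with propidium iodide solution containing trisodium citrate and Triton X-100. DNA content was measured by flow cytometry on 20,000 events. Controls were DMSO-treated.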

HCT-15 = test: Anticancer activity against human HCT15 cells after 48 hrs by SRB assay; format: functional; conditions: HCT-15, 48 h
A-375 [2] = test: Induction of apoptosis in human A375 cells assessed as increase in PPAR protein level at 4 uM after 24 hrs by Western blotting; format: functional, cell-based
In short: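 A375 cells were treated for 24 h and lysed in ice-cold RIPA buffer (1% NP-40, 0.5% deoxycholate, 0.1% SDS, protease inhibitors). Protein was quantified by Bradford assay, and 30 µg/lane was run on 12% SDS-PAGE and transferred to PVDF. Membranes were blocked 2 h at RT in TBST with 5% blocker, incubated with primary antibody overnight at 4 °C, then with HRP secondary (1:2000, 1 h, RT). Detection was by chemiluminescence, with β-actin as loading control.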

IGROV-1 = test: Anticancer activity against human IGROV1 cells after 48 hrs by SRB assay; format: functional; conditions: IGROV-1, 48 h
UACC-62 = test: Anticancer activity against human UACC62 cells after 48 hrs by SRB assay; format: functional; conditions: UACC-62, 48 h
HOP-92 = test: Anticancer activity against human HOP92 cells after 48 hrs by SRB assay; format: functional; conditions: HOP-92, 48 h
SK-MEL-28 = test: Anticancer activity against human SK-MEL-28 cells after 48 hrs by SRB assay; format: functional; conditions: SK-MEL-28, 48 h
SW-620 = test: Anticancer activity against human SW620 cells after 48 hrs by SRB assay; format: functional; conditions: SW-620, 48 h
BT-549 = test: Anticancer activity against human BT549 cells after 48 hrs by SRB assay; format: functional; conditions: BT-549, 48 h
MDA-MB-468 = test: Anticancer activity against human MDA-MB-468 cells after 48 hrs by SRB assay; format: functional; conditions: MDA-MB-468, 48 h
SK-MEL-2 = test: Anticancer activity against human SK-MEL-2 cells after 48 hrs by SRB assay; format: functional; conditions: SK-MEL-2, 48 h
KM12 = test: Anticancer activity against human KM12 cells after 48 hrs by SRB assay; format: functional; conditions: KM12, 48 h
UACC-257 = test: Anticancer activity against human UACC257 cells after 48 hrs by SRB assay; format: functional; conditions: UACC-257, 48 h
OVCAR-5 = test: Anticancer activity against human OVCAR5 cells after 48 hrs by SRB assay; format: functional; conditions: OVCAR-5, 48 h
HCT-116 = test: Anticancer activity against human HCT116 cells after 48 hrs by SRB assay; format: functional; conditions: HCT-116, 48 h
[3] = Anticancer activity against human Hs 578T cells after 48 hrs by SRB assay; format: functional
SK-MEL-5 = test: Anticancer activity against human SK-MEL-5 cells after 48 hrs by SRB assay; format: functional; conditions: SK-MEL-5, 48 h
COLO 205 = test: Anticancer activity against human COLO205 cells after 48 hrs by SRB assay; format: functional; conditions: COLO 205, 48 h
In short: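 Grown in RPMI 1640 with 10% FBS and 2 mM L-glutamine at 37 °C, 5% CO2. Seeded at densities set by doubling time, then preincubated 24 h. Continuous 48 h drug exposure at four concentrations (0.1, 1, 10, 100), triplicate wells. Fixed with cold TCA (final 10%) at 4 °C, 60 min. Stained with 0.4% SRB in 1% acetic acid, eluted with 10 mM Tris base, read at 540/690 nm. Percent growth versus control wells.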

DU-145 = test: Anticancer activity against human DU145 cells after 48 hrs by SRB assay; format: functional; conditions: DU-145, 48 h
NCI-H460 = test: Anticancer activity against human NCI-H460 cells after 48 hrs by SRB assay; format: functional; conditions: NCI-H460, 48 h
NCI-H522 = test: Anticancer activity against human NCI-H522 cells after 48 hrs by SRB assay; format: functional; conditions: NCI-H522, 48 h
HCC 2998 = test: Anticancer activity against human HCC2998 cells after 48 hrs by SRB assay; format: functional; conditions: HCC 2998, 48 h

SMILES: COc1ccc(C2=NOC(c3cc(OC)c(OC)c(OC)c3)C2)cc1OCCCCOc1cc2c(cc1OC)C(=O)N1CCC[C@H]1C=N2 (some centres not stated)
- Activity (A-375 [1]): 95.2%
- GI50 (HCT-15): 180 nM
- Activity (A-375 [2]): Active
- GI50 (IGROV-1): 240 nM
- GI50 (UACC-62): 160 nM
- GI50 (HOP-92): 310 nM
- GI50 (SK-MEL-28): 200 nM
- GI50 (SW-620): 230 nM
- GI50 (BT-549): 90 nM
- GI50 (MDA-MB-468): 220 nM
- GI50 (SK-MEL-2): 230 nM
- GI50 (KM12): 220 nM
- GI50 (UACC-257): 270 nM
- GI50 (OVCAR-5): 420 nM
- GI50 (HCT-116): 180 nM
- GI50 [3]: 160 nM
- GI50 (SK-MEL-5): 160 nM
- GI50 (COLO 205): 210 nM
- GI50 (DU-145): 580 nM
- GI50 (NCI-H460): 210 nM
- GI50 (NCI-H522): 120 nM
- GI50 (HCC 2998): 190 nM
